Data taken from ChEMBL document CHEMBL2311307, “Polymethoxyflavones as agents that prevent formation of cataract: nobiletin congeners show potent growth inhibitory effects in human lens epithelial cells” (Bioorg Med Chem Lett, 2013).
The source made the active and inactive calls. The rule behind the calls is not given here.

Tests used:
[1] = […] human SRA 01/04 cells assessed as inhibition of PMA-induced proMMP9 expression after 24 hrs by gelatin zymographic analysis; format: functional, cell-based
[2] = Growth inhibition of human SRA 01/04 cells at 32 uM after 4 days by Alamar blue assay; format: functional; settings: 96 h, read-out: GI
Method in brief: (§1)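 SRA01/04 human lens epithelial cells grown in DMEM with 20% heat-inactivated FBS plus penicillin/streptomycin/neomycin, 37 °C, 5% CO₂. Seeded at 3 × 10³ cells/well and treated in DMEM with varied flavonoid concentrations for up to 4 days. Alamar Blue added for the final 2 h, fluorescence read at ex 530/em 590 nm. Inhibition taken from the day 4 minus day 0 fluorescence change, treated versus control. n = 4, mean ± SD.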

[3] = Growth inhibition of human SRA 01/04 cells at 64 uM after 4 days by Alamar blue assay; format: functional; settings: 96 h, read-out: GI; method in brief: as §1
[4] = organism: Homo sapiens; assay: Growth inhibition of human SRA 01/04 cells after 4 days by Alamar blue assay; format: functional; method in brief: as §1
[5] = organism: Homo sapiens; assay: Growth inhibition of human SRA 01/04 cells assessed as reduction in PCNA expression at 64 uM after 4 days by Western blot analysis; format: functional
Method in brief: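 SRA01/04 cells plated at 2 × 10⁵ cells/dish, then harvested and lysed in RIPA buffer (pH 7.5 Tris–HCl, with orthovanadate, PMSF and protease inhibitors). 7 µg protein run on 12.5% SDS-PAGE and transferred to PVDF. Probed overnight at 4 °C with mouse anti-PCNA or anti-β-actin, then alkaline phosphatase secondary for 1 h at room temperature. Bands developed with BCIP/NBT.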

In the case of `COc1c(OC)c(O)c2c(=O)cc(-c3ccccc3O)oc2c1OC`, the IC50 [1] is reported as greater than 64 µM and the inhibition of growth at 32 µM [2] is reported as 30.7%.
With `COc1cccc(-c2cc(=O)c3c(OC)c(OC)c(OC)c(OC)c3o2)c1` the inhibition of growth at 32 µM [2] was 42%.
`COc1ccc(-c2cc(=O)c3c(OC)c(OC)c(OC)c(OC)c3o2)cc1` [TANGERETIN] showed an inhibition of growth at 32 µM [2] of 75.9%.
Work on `COc1ccccc1-c1cc(=O)c2c(OC)c(OC)c(OC)c(OC)c2o1` yielded an inhibition of growth at 32 µM [2] of 23.3%.
Compound `COc1c(OC)c(OC)c2c(=O)cc(-c3cccc(O)c3)oc2c1OC` has an inhibition of growth at 32 µM [2] of 18.3%.
`COc1c(OC)c(O)c2c(=O)cc(-c3ccc(O)cc3)oc2c1OC` [XANTHOMICROL] gave an inhibition of growth at 32 µM [2] of 42.3%.
For `COc1c(OC)c(OC)c2c(=O)cc(-c3c(O)cccc3O)oc2c1OC`, the IC50 [1] was 55 µM and the inhibition of growth at 32 µM [2] was 5.1%.
Work on `COc1c(OC)c(OC)c2c(=O)cc(-c3ccc(O)c(O)c3)oc2c1OC` yielded an inhibition of growth at 32 µM [2] of 26.5%.
`COc1cccc(OC)c1-c1cc(=O)c2c(OC)c(OC)c(OC)c(OC)c2o1` gave an IC50 [1] greater than 64 µM and an inhibition of growth at 32 µM [2] of 75.9%.
With `COc1ccc(-c2cc(=O)c3c(O)c(OC)c(OC)c(OC)c3o2)cc1OC` [5-DEMETHYLNOBILETIN] the inhibition of growth at 32 µM [2] was 17.2%.
`COc1c(OC)c(OC)c2c(=O)cc(-c3cc(O)cc(O)c3)oc2c1OC` showed an inhibition of growth at 32 µM [2] of 11.5%.
With `COc1cc(-c2cc(=O)c3c(OC)c(OC)c(OC)c(OC)c3o2)ccc1O` the inhibition of growth at 32 µM [2] was 30.7%.
Compound `COc1cc(-c2cc(=O)c3c(O)c(OC)c(OC)c(OC)c3o2)ccc1O` has an inhibition of growth at 32 µM [2] of 64.1%.
For `COc1cc(OC)cc(-c2cc(=O)c3c(OC)c(OC)c(OC)c(OC)c3o2)c1`, the inhibition of growth at 32 µM [2] was 59.9%.
With `COc1ccc(-c2cc(=O)c3c(OC)c(OC)c(OC)c(OC)c3o2)cc1OC` [NOBILETIN] the inhibition of growth at 64 µM [3] was 80%, the “growth inhibition (GI)” value [4] was “Dose-dependent effect” and the inhibition of growth at 32 µM [2] was 47.4%. For the same compound, the “growth inhibition (GI)” value [5] was “Active”.
In the case of `COc1c(OC)c(OC)c2c(=O)cc(-c3ccccc3O)oc2c1OC`, the inhibition of growth at 32 µM [2] is reported as 4.2%.
Work on `COc1c(OC)c(OC)c2c(=O)cc(-c3ccc(O)cc3)oc2c1OC` yielded an inhibition of growth at 32 µM [2] of 32%.
